# Screening results from PubChem.
# IMP-1 inh-1: blocks Pseudomonas aeruginosa IMP-1 metallo-beta-lactamase | inhibition, % at 5.6 µM | AID 1556 | purified IMP-1, nitrocefin hydrolysis, epi-absorbance fluorescence | hit rate 0.45% among 290,000;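 active = inhibition above the mean plus 3 SD of all compounds in the same screening run, cut at about 4.5% in these data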;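 note: 0% = IMP-1 with DMSO and 100% = DMSO wells lacking enzyme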
#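 System: Purified IMP-1 | Read-out basis: Percent enzyme inhibition | Controls: IMP-1 with DMSO as 0%, enzyme-free DMSO as 100% | Replicates: One well per compound | Doses: 5.6 µM nominal single concentration | Detection: Epi-absorbance fluorescence, 480 nm excitation, 530 nm emission | Incubation: 25 °C, 15 min preincubation, 25 min reaction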
# MLLE-PAM2 inh: inhibitors of microRNA-mediated deadenylation, human PABP1 MLLE binding; GST-MLLE / FITC-PAM2 fluorescence polarization; inhibition, % at 20 µM; hit rate 0.36% among 360,000; AID 588489; in the data active = inhibition above about 35%, passing the limit was not always enough;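 note: plate controls were DMSO wells with GST-MLLE for no effect and wells lacking GST-MLLE protein for full effect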
# eIF4H inh: inhibitors of RNA binding by human eIF4H | Q15056 | AID 2012 | inhibition, % at 35 µM | hit rate 0.94% among 290,000 | eIF4H fluorescence polarization binding assay;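 note: calls also rest on retests at 20 µM and on dose response follow-up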
# VIM-2 inh: inhibitors of Pseudomonas aeruginosa VIM-2 metallo-beta-lactamase | purified VIM-2, nitrocefin hydrolysis, epi-absorbance fluorescence | AID 1527 | inhibition, % at 5.6 µM | hit rate 0.89% among 290,000;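 active = inhibition above the mean of all tested compounds plus 3 SD, cutoff set per screening run, cut at about 7.5% in these data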;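 note: red hydrolysis product quenches plate fluorescence so inhibitors raise well fluorescence; 0% = enzyme with DMSO and 100% = DMSO without enzyme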
# PABP polyA inh: PABP-poly(A) binding inhibition | P11940 | PABP-poly(A) RNA binding, fluorescence polarization | calls only at 35 µM | hit rate 1% among 290,000;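 note: calls also rest on retests at 20 µM and on dose response follow-up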
# IMP-1 inh-2: blocks IMP-1 metallo-beta-lactamase in VIM-2 selectivity screen; shares compounds with VIM-2 inh; purified IMP-1, nitrocefin hydrolysis, epi-absorbance fluorescence; inhibition, % at 5.6 µM; 1,300 tested, under 10 active; AID 1856;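 note: 0% = enzyme with vehicle and 100% = vehicle without enzyme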
# VIM-2 FRET ctr: counter-screen for VIM-2 inhibitors: epi-absorbance artifacts via FRET; hit rate 23% among 1,300; inhibition, % at 5.6 µM; purified VIM-2, CCF2 FRET substrate hydrolysis; shares compounds with VIM-2 inh;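 active = inhibition above the mean of all tested compounds plus 3 SD, cut at about 19% in these data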;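 note: 0% = VIM-2 plus DMSO and 100% = no enzyme wells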
# TEM-1 inh: TEM-1 inhibition, counter-screen for VIM-2 inhibitors; inhibition, % at 5.6 µM; hit rate 3% among 1,300; Purified TEM-1, nitrocefin hydrolysis, epi-absorbance fluorescence; shares compounds with VIM-2 inh;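 active = inhibition above that campaign's mean inhibition plus 3 SD, cut at about 0.46% in these data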;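 note: 0% = TEM-1 with DMSO and 100% = TEM-1 with 100 µM potassium clavulanate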
# Target sequence (P62593 whole entry, looked up): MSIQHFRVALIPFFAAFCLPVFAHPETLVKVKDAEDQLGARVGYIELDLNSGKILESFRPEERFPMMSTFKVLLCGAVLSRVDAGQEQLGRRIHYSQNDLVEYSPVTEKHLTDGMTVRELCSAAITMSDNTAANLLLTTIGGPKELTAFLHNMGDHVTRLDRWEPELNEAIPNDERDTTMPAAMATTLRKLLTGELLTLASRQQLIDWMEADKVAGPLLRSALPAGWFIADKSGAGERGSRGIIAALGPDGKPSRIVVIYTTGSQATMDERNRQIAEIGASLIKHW
# VIM-2 inh conf: confirmation of P. aeruginosa VIM-2 metallo-beta-lactamase inhibitors; shares compounds with VIM-2 inh; purified VIM-2, nitrocefin hydrolysis, epi-absorbance; inhibition, % at 5.6 µM; hit rate 96% among 1,300;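 active = inhibition of the VIM-2 beta-lactamase enzyme above about 11% from the earlier first-round screen, limit read from the data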;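 note: 0% = VIM-2 with DMSO and 100% = buffer wells without enzyme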
# The depositor's hits bear a star; i = inactive; · = no result shown. Rows were chosen to be rich in hits. Some 2.2% of all compounds tested hit in one or more screens of this group. Unless noted, the rule behind the calls is not given here.
SMILES,IMP-1 inh-1,MLLE-PAM2 inh,eIF4H inh,VIM-2 inh,PABP polyA inh,IMP-1 inh-2,VIM-2 FRET ctr,TEM-1 inh,VIM-2 inh conf
CCOC(=O)c1sc2nc(C)nc(NCc3cccnc3)c2c1C,-3.4,-12.7,7.8,23.9*,i,-2.6,-3.9,-6.4,50.3*
O=C(NCCCN1CCCCC1)C1CCN(c2ncnc3c2nc2n3CCCCC2)CC1,-2.7,11.5,-2.5,-0.2,i,·,·,·,·
COc1ccc(-c2nnc3c4ccccc4c(C)nn23)cc1S(=O)(=O)N1CCN(CCO)CC1,-5.6,2.4,3.6,27.4*,i,-2.6,10.9,-9.1,39.7*
COc1ccc(Cl)cc1NC(=O)CSc1nnc(CNC(=O)c2cccs2)o1,-3.2,4.5,-6.1,-1.4,i,·,·,·,·
Cn1c2ccccc2c(=O)c2cc(C#Cc3ccccn3)ccc21,-3.0,1.7,12.2,13.8*,i,-2.2,-8.2,-5.2,16.6*
Cc1nnc2c3ccccc3c(-c3ccccc3)nn12,-0.2,3.0,·,23.7*,·,-1.4,1.5,1.9*,43.2*
Cc1nnc(NC(=O)C2CC(=O)N(c3ccc4c(c3)OCCO4)C2)s1 (stereo not drawn),·,11.9,·,·,·,·,·,·,·
Cc1sc2c(=O)n3c(nc2c1C(=O)NCCCN1CCOCC1)CCCCC3,-3.1,11.6,-0.8,17.8*,i,-2.3,-0.1,-6.3,36.3*
COc1ccccc1CNC(=O)CSc1ccc(Br)cc1,-4.3,12.6,-5.8,-3.5,i,·,·,·,·
Cc1ccc(-c2nn3cnnc3c3ccccc23)cc1,-1.4,-7.2,5.9,17.2*,i,-3.1,2.4,-5.5,27.4*
Cc1noc(C)c1NC(=O)N(C)C[C@H]1OCc2cnnn2CCCC(=O)N([C@H](C)CO)C[C@@H]1C,·,16.4,·,·,·,·,·,·,·
CCCCn1c(-c2cccnc2)n[nH]c1=S,-4.9,-13.3,-3.0,20.4*,i,-2.7,32.5*,-6.8,21.7*
CN(Cc1ccccc1)C(=O)c1[nH]c(C(F)(F)F)nc1-c1ccccc1,·,-2.3,·,·,·,·,·,·,·
COc1cccc2oc3ccc(C#CC4(N)CCCCC4)cc3c(=O)c12,-1.3,-7.5,0.2,14.7*,i,-3.2,-1.6,-5.8,19.8*
CC(Oc1cccc(Br)c1)C(=O)NNC(=O)CCS(=O)(=O)c1ccccc1 (stereo not drawn),·,10.5,·,·,·,·,·,·,·
Cc1nn2c(-c3ccc(S(=O)(=O)N4CCN(CCO)CC4)o3)nnc2c2ccccc12,-0.3,6.8,5.8,25.8*,i,-2.0,7.6,-2.8,34.7*
Cc1n[nH]c(=O)nc1NCc1ccc(Cl)cc1,-2.6,-0.6,-1.8,1.0,i,·,·,·,·
CC(=O)C1=C(C)NC(SCC(=O)c2ccc(F)cc2)=C(C#N)C1c1ccco1 (stereo not drawn),-2.6,-36.9,26.9,-1.9,i,·,·,·,·
Cc1nc(/C(=N/O)C(N)=O)cs1,-2.0,8.3,-6.4,-1.4,i,·,·,·,·
COc1cc(CNCCNCC(C)O)ccc1OCc1ccc(Cl)nc1 (stereo not drawn),-2.9,13.3,-0.5,38.5*,i,-3.5,-2.5,-4.4,32.1*
N#Cc1ccc(OCC(=O)N(C2CCCCC2)C2CCS(=O)(=O)C2)cc1 (stereo not drawn),·,3.5,·,·,·,·,·,·,·
Cn1c2ccccc2c(=O)c2ccc(C#CC3(N)CCCCC3)cc21,-2.8,-4.3,28.1,27.6*,i,-2.5,-0.5,-10.0,39.2*
Cc1cccc(C(=O)Nc2nnc(SCC(=O)NCc3ccco3)s2)c1,-0.6,-31.5,1.3,17.9*,i,-3.1,36.6*,-6.5,24.4*
COC(=O)c1c(C(=O)OC)c2oc3ccccc3n2c1Cl,-3.0,-1.8,-2.7,13.7*,i,-2.0,2.1,-4.8,18.3*
Cc1ccc(C(=O)COC(=O)c2c(C)cc(=O)oc2C)cc1[N+](=O)[O-],1.3,14.8,-6.3,-2.6,i,·,·,·,·
SMILES,IMP-1 inh-1,MLLE-PAM2 inh,eIF4H inh,VIM-2 inh,PABP polyA inh,IMP-1 inh-2,VIM-2 FRET ctr,TEM-1 inh,VIM-2 inh conf
Cc1c(OCC(=O)N2CCC(C(N)=O)CC2)ccc2c1oc(=O)c1ccccc12,-3.8,2.1,-0.4,23.1*,i,-3.6,-0.7,-12.4,31.5*
CN(Cc1cccs1)C(=O)/C=C/c1ccccc1[N+](=O)[O-],-3.4,-1.3,-3.5,-0.6,i,·,·,·,·
Cc1cnc(C(=O)OCC(=O)N(Cc2ccccc2)C(C)C)cn1,-2.2,-9.3,-6.0,-2.5,i,·,·,·,·
Cc1ccc(SC[C@H](C)CN2CC[C@H](C)CCC2=O)cc1,-4.6,0.9,-1.3,-3.9,i,·,·,·,·
O=C(NCc1nnc2c3ccccc3c(-c3ccccc3)nn12)c1ccccc1Cl,0.2,-0.4,-10.7,16.9*,i,-2.5,-4.5,-4.4,27.3*
CCOc1ccc(-c2n[nH]c(=S)n2Cc2ccccc2)cc1,-4.1,-7.4,1.6,3.5,i,·,·,·,·
CCN(CC)CCNc1ccc(CO)c2sc3ccccc3c(=O)c12,-3.0,-0.2,81.1,24.0*,i,1.0,-0.8,-8.1,35.5*
Nc1ccc(S(=O)(=O)NC2(C(F)(F)F)NC(=O)N(c3ccc(F)cc3)C2=O)cc1 (stereo not drawn),-2.3,2.0,-13.3,-1.9,i,·,·,·,·
S=c1[nH]nc(-c2ccco2)n1-c1cccc2ccccc12,-6.9,2.0,-9.9,19.4*,i,-2.4,49.2*,-7.9,32.0*
Cn1cc(Cl)c(-c2n[nH]c(=S)n2C2CCCCC2)n1,-0.4,22.9,5.1,42.3*,i,-2.7,60.2*,-8.0,42.8*
Cc1ccc(-c2nn3c(C)nnc3c3ccccc23)cc1S(=O)(=O)NCCO,-3.7,4.8,-6.0,29.8*,i,-3.2,3.3,-5.9,37.4*
CCOc1ccc(CCNC(=O)c2ccc(=O)[nH]c2)cc1OCC,-2.5,-0.6,-3.5,26.7*,i,-2.4,-3.9,-1.2,2.2
O=C(O)C/C(=C\c1cc(Cl)c2c(c1)OCO2)c1nc2ccccc2s1,1.3,-21.9,94.0*,14.1*,i,0.1,39.8*,-4.9,23.1*
CN1CCN(CCCn2cnc3c(=O)oc4ccccc4c32)CC1,-1.4,-8.5,10.2,20.8*,i,-3.2,-0.1,-9.1,39.8*
CC(=O)OCc1cc(-c2nc3ccccc3[nH]c2=O)nn1-c1ccc(Cl)cc1,-2.5,-2.6,-14.4,-0.2,i,·,·,·,·
S=c1[nH]nc(-c2ccco2)n1C1CCCCC1,-1.8,18.1,-4.6,24.6*,i,-2.8,52.4*,-6.5,34.1*
Cc1ccc(-c2nn(C)c(=O)c3ccccc23)cc1S(=O)(=O)NCCN(C)C,-2.6,-7.7,2.6,36.6*,i,-3.5,-0.7,-5.6,50.5*
